Data set [1] has as its target T1, Metabotropic glutamate receptor 5 (Homo sapiens, UniProt P41594). Briefly: Antagonist activity at human mGluR5 expressed in HEK293 cells assessed as inhibition of L-glutamate-induced calcium mobilization at 1 uM by FDSS6000 assay. The data set is classed as functional, cell-based. The method, boiled down:
(§1)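 HEK cells stably expressing mGluR5, grown in DMEM with 10% FBS, penicillin, streptomycin and puromycin (10 µg/mL) at 37 °C, 5% CO₂. Cells seeded at 40,000/well, incubated 18 h, then loaded with Calcium-5 dye. In the FDSS6000 fluorescence assay, receptor activated with L-glutamate in HBSS in the presence of various concentrations of test compound. Read-out is inhibition of the Ca²⁺ signal.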
Target sequence in this assay (P41594 21-1212 limits assumed): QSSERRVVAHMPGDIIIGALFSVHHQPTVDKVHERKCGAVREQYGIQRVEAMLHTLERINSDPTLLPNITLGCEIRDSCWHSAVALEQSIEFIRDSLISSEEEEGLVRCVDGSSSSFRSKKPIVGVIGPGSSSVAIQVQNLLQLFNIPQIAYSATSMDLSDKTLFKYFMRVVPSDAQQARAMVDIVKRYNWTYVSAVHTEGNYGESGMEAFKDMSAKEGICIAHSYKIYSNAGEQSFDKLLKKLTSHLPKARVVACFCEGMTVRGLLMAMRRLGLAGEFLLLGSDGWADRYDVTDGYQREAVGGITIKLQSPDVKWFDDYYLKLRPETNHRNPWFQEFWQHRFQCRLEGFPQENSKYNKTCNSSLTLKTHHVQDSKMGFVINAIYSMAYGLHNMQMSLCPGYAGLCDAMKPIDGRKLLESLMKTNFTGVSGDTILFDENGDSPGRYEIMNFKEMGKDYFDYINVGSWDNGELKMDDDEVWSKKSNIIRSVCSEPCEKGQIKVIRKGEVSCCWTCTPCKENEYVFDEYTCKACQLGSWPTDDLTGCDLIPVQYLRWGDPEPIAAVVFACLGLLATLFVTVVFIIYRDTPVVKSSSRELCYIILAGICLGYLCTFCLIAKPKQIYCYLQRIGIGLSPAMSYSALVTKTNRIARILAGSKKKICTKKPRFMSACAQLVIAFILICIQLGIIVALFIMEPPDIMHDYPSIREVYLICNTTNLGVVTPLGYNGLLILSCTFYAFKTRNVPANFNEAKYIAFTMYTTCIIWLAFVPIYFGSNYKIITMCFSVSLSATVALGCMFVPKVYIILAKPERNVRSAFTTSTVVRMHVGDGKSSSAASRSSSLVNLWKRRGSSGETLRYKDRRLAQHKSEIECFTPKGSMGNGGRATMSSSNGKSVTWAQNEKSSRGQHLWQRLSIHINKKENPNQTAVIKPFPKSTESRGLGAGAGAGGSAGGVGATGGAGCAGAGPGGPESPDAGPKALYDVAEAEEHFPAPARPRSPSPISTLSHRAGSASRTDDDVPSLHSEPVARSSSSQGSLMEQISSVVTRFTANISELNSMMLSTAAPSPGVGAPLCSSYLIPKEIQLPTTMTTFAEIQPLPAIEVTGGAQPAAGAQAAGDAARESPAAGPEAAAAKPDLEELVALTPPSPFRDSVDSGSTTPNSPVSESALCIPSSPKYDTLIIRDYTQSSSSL
Background: Calcium assays in cells follow changes in intracellular calcium, usually with a dye or a luminescent sensor.

For data set [2], the target named is T1, Metabotropic glutamate receptor 5. Briefly: Antagonist activity at human mGluR5 expressed in HEK293 cells assessed as inhibition of L-glutamate-induced calcium mobilization at 10 uM by FDSS6000 assay. It is filed as functional, cell-based. The method, boiled down: as §1
Target sequence in this assay (P41594 21-1212 limits assumed): as above
Data set [3] concerns the target Voltage-gated inwardly rectifying potassium channel KCNH2 (Homo sapiens, UniProt Q12809).
The nature of data set [4]: Metabolic stability in human liver microsomes assessed as compound remaining at 1 uM after 30 mins. The settings on record: read-out: Stability. It is filed as ADME, Microsome. An outline of the steps:
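Compound at 1 µM incubated with human liver microsomes for 30 min; read-out is percent of parent remaining.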
For orientation: Microsomes from liver hold many membrane-bound enzymes, among them those of drug oxidation.

The next data set deals with CYP3A4 (Homo sapiens, UniProt P08684). Briefly: Inhibition of CYP3A4 (unknown origin) assessed as residual activity at 10 uM. The data set is classed as ADME. The settings on record: read-out: Activity. An outline of the steps: (§2)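 CYP2D6, CYP2C9 and CYP3A4 each tested with compound at 10 µM; read-out is percent enzyme activity remaining.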
The target in the next data set is CYP2C9 (Homo sapiens, UniProt P11712). Briefly: Inhibition of CYP2C9 (unknown origin) assessed as residual activity at 10 uM. The data set is classed as ADME. The settings on record: read-out: Activity. An outline of the steps:
as §2

Data set [5] concerns the target T1, Metabotropic glutamate receptor 5. Briefly: Antagonist activity at human mGluR5 expressed in HEK293 cells assessed as inhibition of L-glutamate-induced calcium mobilization by FDSS6000 assay.
Target sequence in this assay (P41594 whole entry): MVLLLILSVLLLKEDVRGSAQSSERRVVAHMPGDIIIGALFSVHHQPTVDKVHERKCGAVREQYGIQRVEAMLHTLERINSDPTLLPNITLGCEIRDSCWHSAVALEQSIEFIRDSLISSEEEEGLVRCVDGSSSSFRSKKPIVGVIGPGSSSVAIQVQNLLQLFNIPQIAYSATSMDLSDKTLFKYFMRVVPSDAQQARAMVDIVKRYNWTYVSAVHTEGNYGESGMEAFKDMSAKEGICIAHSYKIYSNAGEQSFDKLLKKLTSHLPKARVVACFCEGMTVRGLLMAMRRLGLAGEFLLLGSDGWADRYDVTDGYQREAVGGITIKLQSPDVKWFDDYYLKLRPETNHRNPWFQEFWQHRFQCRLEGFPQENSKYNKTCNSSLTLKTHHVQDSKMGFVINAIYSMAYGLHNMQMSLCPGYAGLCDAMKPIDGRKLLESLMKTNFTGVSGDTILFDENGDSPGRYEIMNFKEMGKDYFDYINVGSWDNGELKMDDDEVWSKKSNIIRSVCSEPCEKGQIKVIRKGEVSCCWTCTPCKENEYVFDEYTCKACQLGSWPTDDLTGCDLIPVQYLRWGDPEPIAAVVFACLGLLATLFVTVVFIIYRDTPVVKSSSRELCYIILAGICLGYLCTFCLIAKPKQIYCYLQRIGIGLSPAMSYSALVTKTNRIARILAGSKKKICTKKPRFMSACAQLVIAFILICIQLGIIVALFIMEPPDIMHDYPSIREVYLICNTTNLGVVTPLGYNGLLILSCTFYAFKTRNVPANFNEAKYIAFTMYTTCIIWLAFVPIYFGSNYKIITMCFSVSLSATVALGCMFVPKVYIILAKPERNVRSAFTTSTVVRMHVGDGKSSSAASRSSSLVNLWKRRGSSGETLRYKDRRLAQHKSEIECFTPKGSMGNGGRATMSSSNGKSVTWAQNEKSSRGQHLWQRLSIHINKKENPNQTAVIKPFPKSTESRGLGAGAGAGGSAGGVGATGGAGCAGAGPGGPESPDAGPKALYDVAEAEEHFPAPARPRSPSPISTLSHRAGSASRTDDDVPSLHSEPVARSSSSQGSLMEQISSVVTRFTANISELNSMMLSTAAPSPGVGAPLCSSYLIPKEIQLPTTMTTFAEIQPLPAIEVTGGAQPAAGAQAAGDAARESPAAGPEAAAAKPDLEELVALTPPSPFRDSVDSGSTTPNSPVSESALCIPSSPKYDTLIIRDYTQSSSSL
The target in a further data set is CYP2D6 (Homo sapiens, UniProt P10635). Briefly: Inhibition of CYP2D6 (unknown origin) assessed as residual activity at 10 uM. The settings on record: read-out: Activity. The data set is classed as ADME. An outline of the steps:
as §2

The test system of data set [6] is Rattus norvegicus. Description: Antiallodynic activity in rat spinal nerve ligation model of neuropathic pain assessed as reduction of cold allodynia at 100 mg/kg, po after 3 hrs. The data set is classed as functional, organism-based. The arrangement: dose 100 mg/kg. An outline of the steps:
(§3)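 Rat SNL model: tight ligation of L5 spinal nerve distal to DRG. Mechanical and cold allodynia were tested 1 day before and 14 days after surgery, then given orally, and retested at 1, 3 and 5 h. Mechanical allodynia used the wire-mesh-floor method, cold allodynia was scored as %MPE. Gabapentin was the reference (n = 4), test n = 5. Paired t-test versus pre-dose.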

Data set [7] in a line: Tmax in rat at 10 mg/kg, po. It is filed as ADME, organism-based. The settings on record: in vivo. The arrangement: dose 10 mg/kg, route oral. An outline of the steps: (§4)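 Rat plasma pharmacokinetics after a single oral dose of 10 mg/kg. The group size was n = 3 rats, and the reported values are group means.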
A short description of data set [8]: Half life in rat at 10 mg/kg, iv. It is filed as ADME, organism-based. The arrangement: dose 10 mg/kg, route intravenous. The settings on record: in vivo. An outline of the steps: (§5)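 Rat plasma pharmacokinetics after a 10 mg/kg dose, intravenous (n = 4) or oral (n = 3); mean parameters reported.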
Data set [9] is described as follows: Cmax in rat at 10 mg/kg, po. It is filed as ADME, organism-based. The arrangement: dose 10 mg/kg, route oral. The settings on record: in vivo. The method, boiled down: as §4
The nature of data set [10]: Half life in rat at 10 mg/kg, po. The data set is classed as ADME, organism-based. The arrangement: dose 10 mg/kg, route oral. The settings on record: in vivo. An outline of the steps:
as §5

Data set [11] can be described thus: Apparent volume of distribution at steady state in rat at 10 mg/kg, iv. The data set is classed as ADME, organism-based. The arrangement: dose 10 mg/kg, route intravenous. The settings on record: in vivo, read-out: Vdss(app). The method, boiled down: as §5
Data set [12] can be described thus: Clearance in rat at 10 mg/kg, iv. The settings on record: in vivo. The arrangement: dose 10 mg/kg, route intravenous. The data set is classed as ADME, organism-based. An outline of the steps:
as §5

A short description of data set [13]: Oral bioavailability in rat at 10 mg/kg. The settings on record: in vivo. It is filed as ADME, organism-based. The method, boiled down: as §5
The test system of data set [14] is Rattus norvegicus. Briefly: Antiallodynic activity in rat spinal nerve ligation model of neuropathic pain assessed as reduction of mechanical allodynia at 100 mg/kg, po after 5 hrs. The data set is classed as functional, organism-based. The arrangement: dose 100 mg/kg. An outline of the steps:
as §3

Active and inactive are the calls of the source.

By inhibition is commonly meant the change of the read-out against control, counted positive when it falls. As usually defined, the IC50 is the midpoint of a concentration-inhibition curve. By Tmax is commonly meant the time at which the peak concentration occurs. What is called half-life is the time needed for the level to fall by half in the phase considered. As a reminder, the Cmax is the peak of the concentration-time curve. As usually defined, the clearance is the volume of plasma or blood freed of the substance per unit of time. Usually bioavailability stands for the share of a dose that reaches the circulation, judged against a reference dose that is usually intravenous. A lower bioavailability goes with poor availability.

CYP2C9, sequence (P11712 whole entry): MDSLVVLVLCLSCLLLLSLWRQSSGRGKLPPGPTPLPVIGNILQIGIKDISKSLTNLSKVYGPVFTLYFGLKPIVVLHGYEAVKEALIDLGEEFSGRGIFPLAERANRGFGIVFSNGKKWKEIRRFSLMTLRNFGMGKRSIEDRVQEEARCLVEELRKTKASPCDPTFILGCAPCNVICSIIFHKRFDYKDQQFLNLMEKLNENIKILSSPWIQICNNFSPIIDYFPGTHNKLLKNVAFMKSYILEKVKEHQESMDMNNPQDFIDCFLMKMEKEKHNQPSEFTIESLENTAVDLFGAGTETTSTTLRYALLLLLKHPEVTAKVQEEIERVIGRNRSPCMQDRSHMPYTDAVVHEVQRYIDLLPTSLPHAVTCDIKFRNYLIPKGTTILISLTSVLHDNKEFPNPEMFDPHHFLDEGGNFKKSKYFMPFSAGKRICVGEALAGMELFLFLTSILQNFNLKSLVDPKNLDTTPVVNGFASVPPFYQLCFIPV
CYP3A4, sequence (P08684 whole entry): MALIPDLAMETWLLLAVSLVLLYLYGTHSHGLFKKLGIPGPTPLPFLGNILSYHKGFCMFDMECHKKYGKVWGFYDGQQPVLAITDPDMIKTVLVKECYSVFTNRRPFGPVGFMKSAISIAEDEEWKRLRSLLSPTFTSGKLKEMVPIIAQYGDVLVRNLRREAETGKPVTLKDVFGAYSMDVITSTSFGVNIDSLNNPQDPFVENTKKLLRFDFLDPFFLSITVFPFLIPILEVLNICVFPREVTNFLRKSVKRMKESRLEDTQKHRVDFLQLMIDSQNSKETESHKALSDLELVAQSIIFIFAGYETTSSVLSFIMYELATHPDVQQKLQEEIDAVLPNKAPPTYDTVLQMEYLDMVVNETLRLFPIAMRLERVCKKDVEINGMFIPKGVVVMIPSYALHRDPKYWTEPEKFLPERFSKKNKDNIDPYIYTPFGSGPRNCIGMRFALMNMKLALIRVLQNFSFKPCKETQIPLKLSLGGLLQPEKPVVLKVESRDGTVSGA
CYP2D6, sequence (P10635 whole entry): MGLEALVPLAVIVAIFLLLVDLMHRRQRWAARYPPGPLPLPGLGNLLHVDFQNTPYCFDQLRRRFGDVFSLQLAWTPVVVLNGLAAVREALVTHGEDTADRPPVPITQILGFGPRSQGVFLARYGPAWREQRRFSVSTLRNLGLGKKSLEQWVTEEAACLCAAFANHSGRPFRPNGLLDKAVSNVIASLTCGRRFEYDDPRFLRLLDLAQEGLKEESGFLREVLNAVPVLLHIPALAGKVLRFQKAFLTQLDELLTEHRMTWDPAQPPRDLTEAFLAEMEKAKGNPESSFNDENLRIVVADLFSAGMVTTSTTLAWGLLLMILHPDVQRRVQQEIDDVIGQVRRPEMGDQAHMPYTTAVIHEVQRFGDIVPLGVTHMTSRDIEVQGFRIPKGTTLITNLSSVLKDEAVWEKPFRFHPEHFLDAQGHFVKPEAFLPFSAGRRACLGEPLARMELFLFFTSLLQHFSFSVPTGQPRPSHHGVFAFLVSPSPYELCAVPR
Voltage-gated inwardly rectifying potassium channel KCNH2, sequence (Q12809 whole entry): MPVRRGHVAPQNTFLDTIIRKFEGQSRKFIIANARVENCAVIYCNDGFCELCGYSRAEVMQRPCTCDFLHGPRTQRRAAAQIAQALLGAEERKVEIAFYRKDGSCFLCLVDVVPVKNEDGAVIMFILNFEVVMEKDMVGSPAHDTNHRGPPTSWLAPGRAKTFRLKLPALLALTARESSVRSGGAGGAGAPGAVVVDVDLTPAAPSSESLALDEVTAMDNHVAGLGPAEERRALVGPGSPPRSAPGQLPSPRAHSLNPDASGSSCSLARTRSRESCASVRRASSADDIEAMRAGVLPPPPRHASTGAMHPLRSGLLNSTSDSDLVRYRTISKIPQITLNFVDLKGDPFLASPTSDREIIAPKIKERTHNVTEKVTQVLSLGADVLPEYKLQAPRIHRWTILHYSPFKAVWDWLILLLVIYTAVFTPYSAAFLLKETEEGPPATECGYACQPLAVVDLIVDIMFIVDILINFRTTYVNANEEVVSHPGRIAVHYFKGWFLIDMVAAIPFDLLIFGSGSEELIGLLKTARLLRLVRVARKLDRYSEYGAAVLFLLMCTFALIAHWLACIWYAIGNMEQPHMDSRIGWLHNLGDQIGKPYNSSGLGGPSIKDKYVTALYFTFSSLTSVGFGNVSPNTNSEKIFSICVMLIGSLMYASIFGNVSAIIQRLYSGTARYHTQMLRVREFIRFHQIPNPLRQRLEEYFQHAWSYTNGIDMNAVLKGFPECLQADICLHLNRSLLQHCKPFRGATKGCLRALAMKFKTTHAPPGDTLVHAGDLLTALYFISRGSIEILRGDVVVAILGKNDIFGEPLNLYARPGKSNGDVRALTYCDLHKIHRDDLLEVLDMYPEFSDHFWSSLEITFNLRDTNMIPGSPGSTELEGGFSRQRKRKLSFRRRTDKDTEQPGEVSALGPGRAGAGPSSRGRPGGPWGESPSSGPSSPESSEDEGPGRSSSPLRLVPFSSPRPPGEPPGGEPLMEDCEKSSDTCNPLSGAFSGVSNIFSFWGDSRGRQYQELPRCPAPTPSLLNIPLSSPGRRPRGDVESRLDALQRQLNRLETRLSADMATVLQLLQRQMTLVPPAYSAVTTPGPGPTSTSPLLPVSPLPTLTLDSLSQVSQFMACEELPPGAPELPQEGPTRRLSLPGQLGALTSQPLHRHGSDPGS

Consider `FC(F)(F)c1ccnc(C#Cc2ccc3ccccc3n2)c1`, for which the inhibition is 23.3% in [1] and 58% in [2].
The matching figures for `Oc1cccc2nc(C#Cc3ccccc3)ccc12`: 18% and 24.3%.
For `Fc1cccnc1C#Cc1ccc2ccccc2n1`, in that order: 31.3% and 55.2%.
For `N#Cc1ccnc(C#Cc2ccc3ccccc3n2)c1`, the inhibition in [1] came out at 35.2%; in [2], 76.1%.
Consider `C(#Cc1ccc2ccccc2n1)c1ccccc1`, for which the inhibition amounted to 35.9% in data set [1] and 67.7% in [2].
For the compound `Fc1ccc(C#Cc2ccc3ccccc3n2)nc1`, the inhibition in data set [1] is 33.9%; in data set [2], 63.3%.
`FC(F)(F)c1ccnc(C#Cc2ccc3ccccc3n2)n1`: the inhibition in data set [1] was 17.3%; in [2] it was 15.9%.
The matching figures for `Clc1cccc2nc(C#Cc3ccccc3)ccc12`: 11.7% and 8.02%.
For `COc1cccc(C#Cc2ccc3ccccc3n2)n1`, in that order: 16.6% and 48.6%.
For the compound `Brc1cccc2nc(C#Cc3ccccn3)ccc12`, the values for the IC50 in [3] and in data set [5] were 22.7 µM and 0.75 µM, respectively. The inhibition in data set [1] worked out at 56.7%; in data set [2] it was 77.5%. Further, the remaining at 0.5 h, 1 µM in [4] came out at 98%. For the same compound, the results for the activity at 10 µM at CYP3A4, at CYP2C9 and on CYP2D6 were 56%, 52% and 78%, respectively.
For the compound `FC(F)(F)c1cccc(C#Cc2ccc3ccccc3n2)n1`, the inhibition in data set [1] stood at 15.8%; in data set [2], 28.7%.
For `Cc1ccnc(C#Cc2ccc3ccccc3n2)c1`, in that order: 21.9% and 66.5%.
With `C(#Cc1ncccn1)c1ccc2ccccc2n1`, the figures for the inhibition in data set [1] and in [2] were 17.1% and 28.6%, respectively.
For the compound `C(#Cc1ccc2ccccc2n1)c1ccccn1`, the Activity entry in the data set with Rattus norvegicus [6] and with Rattus norvegicus [14] was “Active” throughout. Further, the Tmax in [7] was 10 min. Moreover, the inhibition was found to be 58.8% in [1] and 76.7% in [2]. Besides, the remaining at 0.5 h, 1 µM in data set [4] amounted to 88%. The half-life was 48.5 min in data set [8] and 58.2 min in data set [10]. Besides, the activity at 10 µM at CYP3A4 is 77%; at CYP2C9 it was greater than 99%; on CYP2D6, 98%. For the same compound, the Cmax in data set [9] amounted to 430 ng/mL. The Vd in data set [11] was found to be 1.27 L/kg. In data set [12], this compound yielded a clearance of 84.9 mL/min/kg. The bioavailability in data set [13] was determined as 15.9%.
For the compound `Fc1cnc(C#Cc2ccc3ccccc3n2)nc1`, the inhibition in data set [1] came to 16%; in [2], 15.6%.
`CCOc1cccc2nc(C#Cc3cccnc3)ccc12`: the inhibition in [1] worked out at 47.2%; in data set [2], 66.6%.
For `C(#Cc1ccc2ccccc2n1)c1cncnc1`, in that order: 13.6% and 22.4%.
For `N#Cc1cccc(C#Cc2ccc3ccccc3n2)n1`, in that order: 33% and 64.8%.
For `CC(C)(C)C(=O)Oc1cccc2nc(C#Cc3cccnc3)ccc12`, in that order: 10.6% and 28.5%.
As for `CC(C)(C)C(=O)Oc1cccc2nc(C#Cc3ccccn3)ccc12`, the figures for the inhibition in data set [1] and in [2] were 17.1% and 62.4%, respectively.
On to `COc1cccc2nc(C#Cc3ccccc3)ccc12`, for which the inhibition is 63.6% in [1] and 68% in data set [2]. Further, the remaining at 0.5 h, 1 µM in data set [4] was less than 1%. The activity at 10 µM on CYP3A4 is 50%; at CYP2C9 it was 55%; on CYP2D6, greater than 99%.
Regarding `Cc1cccnc1C#Cc1ccc2ccccc2n1`, the inhibition in data set [1] came out at 18.9%; in data set [2] it was 40.1%.
For `Cc1ccc(C#Cc2ccc3ccccc3n2)nc1`, in that order: 29% and 66.3%.
The matching figures for `FC(F)(F)c1ccc(C#Cc2ccc3ccccc3n2)nc1`: 13% and 50.7%.
Consider `Brc1cccc2nc(C#Cc3cccnc3)ccc12`, for which the inhibition was determined as 22% in data set [1] and 40.1% in data set [2].
For `CC(C)(C)C(=O)Oc1cccc2nc(C#Cc3ccccc3)ccc12`, in that order: 24% and 23.8%.
Turning to `Oc1cccc2nc(C#Cc3ccccn3)ccc12`, the results for the inhibition in data set [1] and in data set [2] were 17.4% and 22.1%, respectively.
Regarding `COc1cccc2nc(C#Cc3cccnc3)ccc12`, the inhibition in data set [1] and in data set [2] was 67.7% each time. Moreover, in [4], the remaining at 0.5 h, 1 µM is less than 1%.
As to `NCC1(CC(=O)O)CCCCC1`, the Activity entry with Rattus norvegicus [6] and in the data set with Rattus norvegicus [14] was “Active” in each case.
With `Oc1cccc2nc(C#Cc3cccnc3)ccc12`, the inhibition in [1] amounted to 25.2%; in data set [2], 17.6%.
For `C(#Cc1ccc2ccccc2n1)c1cccnc1`, the figures for the inhibition in data set [1] and in data set [2] were 43.9% and 65.8%, respectively.
The matching figures for `FC(F)(F)c1cccnc1C#Cc1ccc2ccccc2n1`: 9.49% and 16.4%.
The matching figures for `Clc1cccc2nc(C#Cc3ccccn3)ccc12`: 31% and 64.3%.
With `Brc1cccc2nc(C#Cc3ccccc3)ccc12`, the inhibition in data set [1] is 21.1%; in data set [2], 20.7%.
For `Clc1cccc2nc(C#Cc3cccnc3)ccc12`, in that order: 11.2% and 28.4%.
The matching figures for `Fc1cccc(C#Cc2ccc3ccccc3n2)n1`: 29.6% and 46.9%.

The values are drawn from ChEMBL document CHEMBL2331457, “Synthesis and biological evaluation of 2-(arylethynyl)quinoline derivatives as mGluR5 antagonists for the treatment of neuropathic pain” (Bioorg Med Chem Lett, 2013).
